# Test results taken from ChEMBL document CHEMBL4513216, “Probing the Open Global Health Chemical Diversity Library for Multistage-Active Starting Points for Next-Generation Antimalarials” (ACS Infect Dis, 2020).
# Test: Toxicity liver stage against HepG2, at 10uM
# Assay type: cell-based
# Design: test concentration 10 uM, cell line HepG2-A16-CD81EGFP
# Settings: human, HepG2-A16-CD81EGFP cells; read-out: INHIBITION
# How it was run: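 Uninfected HepG2-A16-CD81EGFP cells, 3 × 10^3 per well, 1536-well, plated on prespotted compound at 10 μM final, parasite-free screening media added to match infected plates; puromycin 10 μM positive, DMSO 0.5% negative; run in parallel with 48 h PbLuc assay at 37 °C, 5% CO2; viability by CellTiter-Glo luminescence, normalized to controls.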
row,Structure (SMILES),cytotoxicity at 10 µM
1,O=C(NCCCO)C1CC(=O)N(c2n[nH]c3cccc(F)c23)C1 (stereo not given),-1.07%
2,CCS(=O)(=O)N1Cc2nccn2CC(Cn2nc(C)nc2C)C1 (stereo not given),-2.34%
3,O=C(CCc1ccccc1)N1CCn2cc(Cn3cncn3)nc2C1,-0.881%
4,CC1CCCCN1C(=O)c1ccn(COc2ccc(F)cc2)n1 (stereo not given),4.7%
5,CC(C)(C)NC(=O)N1CCN(Cc2cccnc2)CC1,10.3%
6,c1ccc2c(N3CCSCC3)cnnc2c1,-4.02%
7,CCN1CCN(C(=O)COCc2nc(-c3ccncc3)no2)CC1,-8.72%
8,CCCC(=O)NCCc1nc2cc(-c3ccc(OC)cc3)ncn2n1,5.26%
9,COCCN1CCCC(C)(c2cc(O)[nH]n2)C1 (stereo not given),10.8%
10,Cc1nccc(C2CN(S(=O)(=O)N(C)C)C2)n1,-5.44%
11,CNc1cc(C)nc(C2COCCN2CCc2ccccc2)n1 (stereo not given),2.52%
12,CNc1ncc(C(=O)N2CCOC(C(=O)NC3CCCC3)C2)cn1 (stereo not given),12.2%
13,Cc1ccc(N(C)[C@@H]2CC[C@@H]3CN(C(=O)Cc4cccs4)C[C@@H]32)nn1,-13.5%
14,CCCn1cc(C(=O)N2CCCC2(C)c2nc(C)cc(C)n2)cn1 (stereo not given),4.28%
15,Cc1nccn1-c1ccc(NS(=O)(=O)c2cnn(C(C)C)c2)cn1,-5.05%
16,CC(C)(C)c1nnc(NCC(=O)N2CCc3sccc3C2)s1,5.62%
17,COCCN(C(=O)c1ccc(OC)cc1)c1ccc(C#N)cc1,7.81%
18,Cc1ccc(N2CCCN(C(=O)c3cc(CC(C)C)n[nH]3)CC2)nn1,-14.6%
19,COCCC(=O)NCC(O)c1c(F)cccc1F (stereo not given),-2.38%
20,Cc1cc(OCC(=O)NCc2ccc(F)cc2)nnc1C,-9.27%
21,O=C(O)c1csc(S(=O)(=O)N2CCN(Cc3c(F)cccc3Cl)CC2)c1,-2.56%
22,CCc1ccc(CNC(=O)CCNS(=O)(=O)c2cn(C)c(C)n2)s1,6.13%
23,CNC(=O)CN1CCN(C(=O)Nc2ccc(C)s2)CC1,-13.3%

row,Structure (SMILES),cytotoxicity at 10 µM
1,Cc1noc(C)c1CC(=O)N1CCCC(c2noc(C(C)C)n2)C1 (stereo not given),1.48%
2,CCn1nc(C)c(CNC(=O)NCC(C)(O)c2ccco2)c1C (stereo not given),-10.8%
3,COC(=O)c1ccc(Cl)c(NS(=O)(=O)c2cn(C)cn2)c1,11.9%
4,Cc1cc(CN2CCN(C(=O)C(C(C)C)n3cncn3)CC2)no1 (stereo not given),-9.88%
5,OC(COc1ccc2c(c1)OCO2)CN1CC(n2cccn2)C1 (stereo not given),-6.17%
6,Cc1nnc2n1CCN(C(=O)CN1C(=O)CCOc3ccccc31)C2,4.48%
7,Cc1cnn(CCC(=O)Nc2cccnc2N2CCC(CO)CC2)c1,-2%
8,O=C(NC1CCN(c2ncccn2)CC1)c1cccc(-n2ccnc2)c1,-1.17%
9,Cc1cc(NC(=O)NCCc2ccsc2)n(C)n1,12.3%
10,COc1ccccc1OC1CCN(c2ccncc2)CC1,3.33%
11,CCc1cc(N2C[C@H](C3CC3)[C@@H](N)C2)nc(N2CCCC2)n1,0.334%
12,CC1(Cc2ccccn2)NCCc2[nH]cnc21 (stereo not given),-5.18%
13,CN(Cc1ccon1)c1nc(-c2ccccn2)nc2c1CCNCC2,-2.45%
14,COC(=O)C(C)(C)NC(=O)c1cc(COc2ccccc2OC)[nH]n1,-4.83%
15,N#Cc1c(N)nc2c(c1C1CCOC1)CCc1cc(O)ccc1-2 (stereo not given),23.4%
16,CCN(CC)C(=O)[C@@H]1C[C@H](N)CN1C(=O)c1cc2c([nH]c1=O)CCC2,-1.94%
17,O=C(c1c[nH]nc1-c1cccc(F)c1)N1CCNC(c2ccccc2)C1 (stereo not given),-3.68%
18,COc1ccc(C(=O)C2CCCN(Cc3ccncc3)C2)c(OC)c1 (stereo not given),-15.7%
19,Cc1nc(C)n(CC2CCCCN2CC(=O)Nc2c(C)n[nH]c2C)n1 (stereo not given),-12.7%
20,CC(C(=O)NCc1ccnc(N2CCOCC2)c1)n1cccn1 (stereo not given),-6.28%
21,O=C(Nc1ccccc1)C1CN(Cc2ccsc2)CC12CCOCC2 (stereo not given),6.58%
22,CN(C)C(=O)N1CCOCC2(CCN(c3ccccn3)C2)C1 (stereo not given),1.6%
